# Experiments:
# [1] = test system: Rattus norvegicus; experiment: Maximal change in mean arterial blood pressure (MABP) measured as % change from pretreatment value at dose of 2.5 mg/kg in SHR; type: functional
# In short: (§1)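 Spontaneously hypertensive rats; test agent dissolved or dispersed in 0.5% methylcellulose and given by gastric gavage at 5 mL/kg after a 1-h equilibration. Doses ranged from 1 to 100 mg/kg, with 4–8 animals per dose. MABP and HR were monitored for 4 h. Pretreatment values and maximal % change were recorded, and maximal changes were compared with vehicle by Dunnett's t test.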
# [2] = target: T1, Adrenergic receptor alpha-2 (Rattus norvegicus, UniProt P22086+P19328+P22909); experiment: The compound was evaluated for the antagonistic activity against alpha-2 adrenergic receptor.; type: functional
# T1 sequence (P22086 whole entry): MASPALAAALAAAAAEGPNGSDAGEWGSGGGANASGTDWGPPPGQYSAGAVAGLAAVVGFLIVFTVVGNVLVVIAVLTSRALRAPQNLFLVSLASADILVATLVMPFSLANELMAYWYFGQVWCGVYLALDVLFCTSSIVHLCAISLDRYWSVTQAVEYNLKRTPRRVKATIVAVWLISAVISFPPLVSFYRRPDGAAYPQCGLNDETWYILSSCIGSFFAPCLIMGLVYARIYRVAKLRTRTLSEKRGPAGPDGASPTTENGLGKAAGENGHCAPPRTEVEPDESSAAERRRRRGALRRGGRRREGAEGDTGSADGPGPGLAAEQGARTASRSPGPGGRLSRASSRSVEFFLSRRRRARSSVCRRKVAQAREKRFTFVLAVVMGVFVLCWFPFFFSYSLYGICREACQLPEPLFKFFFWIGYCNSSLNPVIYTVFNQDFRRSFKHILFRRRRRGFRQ
# T1 sequence (P19328 whole entry): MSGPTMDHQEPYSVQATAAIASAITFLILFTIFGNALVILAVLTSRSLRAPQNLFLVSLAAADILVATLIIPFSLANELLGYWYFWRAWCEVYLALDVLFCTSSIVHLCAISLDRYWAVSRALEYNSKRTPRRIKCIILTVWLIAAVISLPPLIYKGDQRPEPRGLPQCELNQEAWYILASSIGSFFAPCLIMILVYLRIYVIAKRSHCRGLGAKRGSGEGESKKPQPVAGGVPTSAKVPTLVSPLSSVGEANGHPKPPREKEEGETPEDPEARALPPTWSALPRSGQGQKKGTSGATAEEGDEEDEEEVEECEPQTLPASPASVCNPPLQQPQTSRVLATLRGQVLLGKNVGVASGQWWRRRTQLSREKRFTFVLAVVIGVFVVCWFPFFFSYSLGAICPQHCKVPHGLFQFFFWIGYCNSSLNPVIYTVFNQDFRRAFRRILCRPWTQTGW
# T1 sequence (P22909 whole entry): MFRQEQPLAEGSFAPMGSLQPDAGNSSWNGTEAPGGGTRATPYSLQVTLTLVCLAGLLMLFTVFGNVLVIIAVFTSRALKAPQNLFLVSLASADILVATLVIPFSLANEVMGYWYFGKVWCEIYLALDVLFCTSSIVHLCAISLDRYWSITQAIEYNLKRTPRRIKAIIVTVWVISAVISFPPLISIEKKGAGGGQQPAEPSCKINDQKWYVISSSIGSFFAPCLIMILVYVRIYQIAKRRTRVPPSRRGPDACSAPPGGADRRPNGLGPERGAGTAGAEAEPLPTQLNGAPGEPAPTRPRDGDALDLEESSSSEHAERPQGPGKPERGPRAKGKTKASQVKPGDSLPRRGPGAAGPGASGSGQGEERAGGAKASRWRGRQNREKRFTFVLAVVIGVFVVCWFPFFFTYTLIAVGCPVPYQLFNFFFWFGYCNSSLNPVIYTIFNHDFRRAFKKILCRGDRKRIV
# [3] = test system: Rattus norvegicus; experiment: Maximal change in heart rate (HR) measured as pretreatment value at dose of 1 mg/kg in SHR; type: functional; in short: as §1
# [4] = test system: Rattus norvegicus; experiment: Maximal change in mean arterial blood pressure (MABP) measured as pretreatment value at dose of 2.5 mg/kg in SHR; type: functional; in short: as §1
# [5] = organism: Cavia porcellus; experiment: Beta-2-adrenoceptor ISA (intrinsic sympathomimetic activity)was measured as relaxant effect against a PGF2-alpha contracted guinea pig trachea at 3x10E -7 M; type: functional
# [6] = test system: Rattus norvegicus; experiment: Maximal change in heart rate (HR) measured as % change from pretreatment value at dose of 1 mg/kg in SHR; type: functional; in short: as §1
# [7] = target: Beta-1 adrenergic receptor (Cavia porcellus, UniProt B0FL73); experiment: The compound was evaluated for the antagonistic activity against beta-1 adrenergic receptor; type: functional; conditions: read-out: pA2 (converted)
# Sequence of Beta-1 adrenergic receptor (B0FL73 whole entry): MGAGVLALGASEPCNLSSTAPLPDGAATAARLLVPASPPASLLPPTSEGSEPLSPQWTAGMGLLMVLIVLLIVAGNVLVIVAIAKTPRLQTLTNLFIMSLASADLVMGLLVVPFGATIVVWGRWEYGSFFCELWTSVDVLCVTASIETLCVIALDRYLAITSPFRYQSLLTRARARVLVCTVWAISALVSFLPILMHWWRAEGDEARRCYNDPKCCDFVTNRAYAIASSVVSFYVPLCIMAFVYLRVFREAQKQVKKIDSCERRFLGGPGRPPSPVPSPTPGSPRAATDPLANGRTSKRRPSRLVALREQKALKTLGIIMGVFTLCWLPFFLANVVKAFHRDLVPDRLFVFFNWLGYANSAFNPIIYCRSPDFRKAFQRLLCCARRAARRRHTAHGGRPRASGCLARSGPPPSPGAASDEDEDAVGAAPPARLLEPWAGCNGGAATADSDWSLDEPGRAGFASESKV
# In short: (§2)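 Isolated tissue suited to each receptor test, held in 10-mL organ baths of Krebs-Henseleit solution at 37 °C and gassed with 95% O2/5% CO2. Antagonism was judged by how several concentrations of test agent altered a cumulative concentration-response curve to a receptor-specific agonist.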
# [8] = test system: Rattus norvegicus; experiment: Maximal change in heart rate (HR) measured as % change from pretreatment value at dose of 10 mg/kg in SHR; type: functional; in short: as §1
# [9] = test system: Rattus norvegicus; experiment: Maximal change in heart rate (HR) measured as pretreatment value at dose of 100 mg/kg in SHR; type: functional; in short: as §1
# [10] = test system: Rattus norvegicus; experiment: Maximal change in heart rate (HR) measured as pretreatment value at dose of 25 mg/kg in SHR; type: functional; in short: as §1
# [11] = target: Beta-2 adrenergic receptor (Cavia porcellus, UniProt Q8K4Z4); experiment: The compound was evaluated for the antagonistic activity against beta-2 adrenergic receptor.; type: functional; conditions: read-out: pA2 (converted); in short: as §2
# Sequence of Beta-2 adrenergic receptor (Q8K4Z4 whole entry): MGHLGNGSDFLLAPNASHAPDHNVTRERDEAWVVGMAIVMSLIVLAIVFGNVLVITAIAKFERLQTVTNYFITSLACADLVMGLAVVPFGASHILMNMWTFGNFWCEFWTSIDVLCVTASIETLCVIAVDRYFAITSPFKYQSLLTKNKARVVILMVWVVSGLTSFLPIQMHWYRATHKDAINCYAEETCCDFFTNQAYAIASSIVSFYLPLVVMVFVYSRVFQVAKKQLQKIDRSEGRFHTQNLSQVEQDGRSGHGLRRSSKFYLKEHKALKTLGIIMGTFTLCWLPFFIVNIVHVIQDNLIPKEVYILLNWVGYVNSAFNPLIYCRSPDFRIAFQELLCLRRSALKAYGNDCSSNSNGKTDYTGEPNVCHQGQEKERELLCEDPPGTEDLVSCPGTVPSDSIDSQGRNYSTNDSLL
# [12] = test system: Rattus norvegicus; experiment: Maximal change in mean arterial blood pressure (MABP) measured as pretreatment value at dose of 5 mg/kg in SHR; type: functional; in short: as §1
# [13] = test system: Rattus norvegicus; experiment: Maximal change in mean arterial blood pressure (MABP) measured as % change from pretreatment value at dose of 10 mg/kg in SHR; type: functional; in short: as §1
# [14] = test system: Rattus norvegicus; experiment: Maximal change in mean arterial blood pressure (MABP) measured as pretreatment value at dose of 1 mg/kg in SHR; type: functional; in short: as §1
# [15] = test system: Rattus norvegicus; experiment: Maximal change in heart rate (HR) measured as pretreatment value at dose of 10 mg/kg in SHR; type: functional; in short: as §1
# [16] = test system: Rattus norvegicus; experiment: Maximal change in heart rate (HR) measured as pretreatment value at dose of 2.5 mg/kg in SHR; type: functional; in short: as §1
# [17] = test system: Rattus norvegicus; experiment: Maximal change in mean arterial blood pressure (MABP) measured as pretreatment value at dose of 10 mg/kg in SHR; type: functional; in short: as §1
# [18] = test system: Rattus norvegicus; experiment: Maximal change in heart rate (HR) measured as % change from pretreatment value at dose of 100 mg/kg in SHR; type: functional; in short: as §1
# [19] = test system: Rattus norvegicus; experiment: Maximal change in mean arterial blood pressure (MABP) measured as pretreatment value at dose of 25 mg/kg in SHR; type: functional; in short: as §1
# [20] = target: Alpha-1 adrenergic receptor; experiment: The compound was evaluated for the antagonistic activity against alpha-1 adrenergic receptor.; conditions: read-out: pA2 (converted)
# [21] = test system: Rattus norvegicus; experiment: Maximal change in heart rate (HR) measured as % change from pretreatment value at dose of 5 mg/kg; type: functional; in short: as §1
# [22] = test system: Rattus norvegicus; experiment: Maximal change in heart rate (HR) measured as % change from pretreatment value at dose of 25 mg/kg; type: functional; in short: as §1
# [23] = test system: Rattus norvegicus; experiment: Maximal change in mean arterial blood pressure (MABP) measured as pretreatment value at dose of 100 mg/kg in SHR; type: functional; in short: as §1
# [24] = test system: Rattus norvegicus; experiment: Maximal change in mean arterial blood pressure (MABP) measured as % change from pretreatment value at dose of 25 mg/kg in SHR; type: functional; in short: as §1
# [25] = test system: Rattus norvegicus; experiment: Maximal change in heart rate (HR) measured as pretreatment value at dose of 5 mg/kg in SHR; type: functional; in short: as §1
# [26] = test system: Rattus norvegicus; experiment: Maximal change in heart rate (HR) measured as % change from pretreatment value at dose of 2.5 mg/kg; type: functional; in short: as §1
# [27] = test system: Rattus norvegicus; experiment: Maximal change in mean arterial blood pressure (MABP) measured as % change from pretreatment value at dose of 100 mg/kg in SHR; type: functional; in short: as §1
# [28] = test system: Rattus norvegicus; experiment: Maximal change in mean arterial blood pressure (MABP) measured as % change from pretreatment value at dose of 5 mg/kg in SHR; type: functional; in short: as §1
# [29] = test system: Rattus norvegicus; experiment: Maximal change in mean arterial blood pressure (MABP) measured as % change from pretreatment value at dose of 1 mg/kg in SHR; type: functional; in short: as §1
smiles,measurement,setting,value
CC(CCc1ccccc1)NCC(O)c1cc(C(N)=O)c2[nH]ccc2c1 (centres undefined),Change,[1],-25%
same,pA2,[2],5.4
same,HR,[3],442 beats min-1
same,MABP,[4],176 mmHg
same,Change,[5],89%
same,Change,[6],-3%
same,Kb,[7],39.8 nM
same,Change,[8],-15%
same,HR,[9],425 beats min-1
same,HR,[10],426 beats min-1
same,Kb,[11],50.1 nM
same,MABP,[12],176 mmHg
same,Change,[13],-40%
same,MABP,[14],171 mmHg
same,HR,[15],430 beats min-1
same,HR,[16],419 beats min-1
same,MABP,[17],166 mmHg
same,Change,[18],-26%
same,MABP,[19],183 mmHg
same,Kb,[20],251 nM
same,Change,[21],-12%
same,Change,[22],-18%
same,MABP,[23],178 mmHg
same,Change,[24],-47%
same,HR,[25],439 beats min-1
same,Change,[26],-10%
same,Change,[27],-45%
same,Change,[28],-32%
same,Change,[29],-9%
